Measurements: paper PMC9085298 (RSC Advances, 2018)
In brackets after ≈: the same amount, converted by molar mass.

Tests used:
[1] = tested on: Staphylococcus aureus (ATCC 29213); assay: MIC80 by broth microdilution; assay type: cell-based; details: for Bacteria MIC80 S. aureus (29213): concentration inhibiting growth ≥80% vs vehicle, 16–24 h, 35 °C; for MIC80: Staphylococcus aureus, ATCC29213, read-out: Bacteria MIC80 S. aureus (29213)
Method in brief: (§1)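 CLSI broth microdilution in cation-adjusted Mueller–Hinton II broth with a 1.5-fold test-compound dilution series. Overnight culture adjusted to 5 × 10^5 CFU mL−1 final. Incubated 16–24 h at 35 °C ± 2 °C, then growth read by absorbance (OD600). MIC80 is the concentration giving ≥80% growth inhibition versus vehicle-treated cultures. Each value is the average of at least two independent determinations.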

[2] = tested on: HepDES19 cells; assay: MTS cytotoxicity assay; assay type: cell-based; details: read-out: CC50 (MTS); HepDES19 cells, 72 h, mitochondrial function
Method in brief: (§2)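 HepDES19 cells seeded at 1.0 × 10^4/well in DMEM with 10% FBS, 1% penicillin/streptomycin, 1% nonessential amino acids and 1% glutamine. Test compound in medium (1% DMSO final) added 48 h after plating, triplicate per concentration. After 72 h, MTS added for 90 min; absorbance at 490 nm. CC50 is 50% viability loss versus untreated cells, from a variable-slope log[inhibitor]–response fit.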

[3] = tested on: C. neoformans var grubii, KN99 (serotype A, MATα); assay: Inhibition of C. neoformans growth; assay type: cell-based, Cryptococcus neoformans
Method in brief: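 Test compound 0.19–50 μM, 48 h at 35 °C, density read at OD650. Growth expressed as % of DMSO-only cells. MIC80 is the minimal concentration inhibiting 80% growth versus vehicle. Triplicates; average of ≥2 independent assays.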

[4] = tested on: HepDES19 cells; assay: Neutral red cytotoxicity assay; assay type: cell-based; details: read-out: CC50 (neutral red); HepDES19 cells, 72 h, lysosomal function
Method in brief: (§3)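 HepDES19 cells seeded at 1.0 × 10^4/well in DMEM with 10% FBS, 1% penicillin/streptomycin, 1% nonessential amino acids and 1% glutamine. Test compound (1% DMSO final) added 48 h after plating, triplicate per concentration, and incubated 72 h. Viability measured by neutral red uptake. CC50 is 50% inhibition versus vehicle control, from a 4-variable slope fit of log-transformed data.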

[5] = MTS cytotoxicity assay; assay type: cell-based; details: human, HepDES19 cells (hepatoblastoma cells)
Method in brief: as §2

[6] = Neutral red cytotoxicity assay; assay type: cell-based; details: human, HepDES19 cells (hepatoblastoma cells)
Method in brief: as §3

[7] = tested on: Escherichia coli (ATCC 35218); assay: MIC80 by broth microdilution; assay type: cell-based; details: for MIC80: Escherichia coli, ATCC35218, read-out: Bacteria MIC80 E. coli (35218)
Method in brief: as §1

[8] = tested on: Pseudomonas aeruginosa (ATCC 27853); assay: MIC80 by broth microdilution; assay type: cell-based; details: concentration inhibiting growth ≥80% vs vehicle; 16–24 h, 35 °C
Method in brief: as §1

[9] = tested on: Acinetobacter baumannii (from a patient); assay: MIC80 by broth microdilution; assay type: cell-based; details: for MIC80: Acinetobacter baumannii, read-out: Bacteria MIC80 A. baumannii (from a patient)
Method in brief: as §1

[10] = concentration inhibiting growth ≥80% vs vehicle, 16–24 h, 35 °C

Row | Compound | Bacteria MIC80 S. aureus (29213) [1] | CC50 [2] | C. neoformans MIC80 ([3]; minimal concentration inhibiting 80% of growth, 48 h, 35 °C, YNB-02 + 1% DMSO) | CC50 [4] | MIC80 [1] | CC50 at 72 h [5] | CC50 at 72 h [6] | MIC80 [7] | Bacteria MIC80 E. coli (35218) [7, 10] | Bacteria MIC80 P. aeruginosa (27853) [8] | MIC80 [9] | Bacteria MIC80 A. baumannii (from a patient) [9, 10] | fold increase in antibacterial activity against S. aureus ([1]; relative to natural product 2) | fold less activity against C. neoformans ([3]; relative to hydroxy tropolone 2)
1 | 7-Hydroxy-3-isopropylcyclohepta-2,4,5-triene-1-thione [Compound 11] | 16 µM | 64.2 µM | 24 µM | 30.4 µM |  |  |  |  |  |  |  |  |  | 
2 | Cc1ccc(S(=O)(=O)Oc2cccc(C(C)C)cc2=O)cc1 [Compound 8, 6-(1-Methylethyl)-2-[[(4-methylphenyl)sulfonyl]oxy]-2,4,6-cycloheptatrien-1-one] | >100 µM |  |  |  | > 100 µM | 33.6 µM | 31.8 µM | > 100 µM | >100 µM | >100 µM | > 100 µM | >100 µM |  | 
3 | Cc1ccc(S(=O)(=O)Oc2cc(C(C)C)cccc2=O)cc1 [Compound 9, 4-(1-Methylethyl)-2-[[(4-methylphenyl)sulfonyl]oxy]-2,4,6-cycloheptatrien-1-one] |  |  |  |  | 8.8 µM (≈ 2.8 µg/mL) | 34.2 µM | 19.5 µM | > 100 µM |  |  | > 100 µM |  | 8 fold | 
4 | CC(C)c1cccc(=S)c(O)c1 [Compound 10, 2-Hydroxy-4-isopropylcyclohepta-2,4,6-triene-1-thione] |  |  |  |  | > 100 µM | 95 µM | 39.7 µM | > 100 µM |  |  | > 100 µM |  |  | > 2 fold
